Assays:
[1] = species: Homo sapiens; experiment: Selectivity factor, ratio of IC50 for human recombinant PDE2A to IC50 for human recombinant PDE10A1
[2] = molecular target: cAMP and cAMP-inhibited cGMP 3',5'-cyclic phosphodiesterase 10A (Homo sapiens, UniProt Q9Y233); experiment: Inhibition of human recombinant PDE10A1 expressed in baculovirus infected insect SF21 cells using [3H]cAMP as substrate after 30 mins by scintillation proximity assay
In short: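 Cytosolic PDE10A1 from Sf21 lysate (sonication in Tris-HCl/EDTA/sucrose pH 7.4, 48000 g supernatant, stored -70°C). Assay in 50 mM Tris-HCl/5 mM MgCl2 with 0.1 µM [3H]cAMP, started by substrate, 37°C for 30 min; stopped with Ysi-SPA beads, settled 1 h, scintillation counting. Enzyme amount optimized per preparation; no-enzyme blank for non-specific activity; IC50 by two-parameter Hill model.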

[3] = molecular target: cGMP-dependent 3',5'-cyclic phosphodiesterase (Homo sapiens, UniProt O00408); experiment: Inhibition of cGMP activated human recombinant PDE2A using [3H]cAMP as substrate after 30 mins by scintillation proximity assay
In short: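 PDE2A (NM002599) activated with 1 µM cGMP; substrate 0.5 µM [3H]cAMP; scintillation proximity read-out at varied inhibitor concentrations with fixed enzyme amount; IC50 from two-parameter Hill model.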

[4] = molecular target: 3',5'-cyclic-AMP phosphodiesterase 7B (Homo sapiens, UniProt Q9NP56); experiment: Inhibition of human PDE7B using [3H]cAMP as substrate after 30 mins by scintillation proximity assay
Chain of 3',5'-cyclic-AMP phosphodiesterase 7B (Q9NP56 whole entry): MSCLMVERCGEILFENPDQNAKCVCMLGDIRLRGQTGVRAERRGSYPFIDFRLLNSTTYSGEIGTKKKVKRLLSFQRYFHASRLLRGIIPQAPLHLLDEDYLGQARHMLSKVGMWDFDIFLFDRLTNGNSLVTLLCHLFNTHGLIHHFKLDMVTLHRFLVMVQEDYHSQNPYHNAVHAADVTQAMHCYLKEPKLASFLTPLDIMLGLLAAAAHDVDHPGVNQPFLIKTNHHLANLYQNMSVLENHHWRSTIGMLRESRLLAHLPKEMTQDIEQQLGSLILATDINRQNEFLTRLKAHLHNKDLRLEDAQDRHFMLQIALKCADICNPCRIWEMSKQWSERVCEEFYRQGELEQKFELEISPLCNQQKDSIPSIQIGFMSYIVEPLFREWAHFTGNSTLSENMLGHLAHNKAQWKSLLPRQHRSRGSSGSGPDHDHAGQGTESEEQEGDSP

[5] = molecular target: 3',5'-cyclic-AMP phosphodiesterase 4A (Homo sapiens, UniProt P27815); experiment: Inhibition of human PDE4A using [3H]cAMP as substrate after 30 mins by scintillation proximity assay
Chain of 3',5'-cyclic-AMP phosphodiesterase 4A (P27815 whole entry): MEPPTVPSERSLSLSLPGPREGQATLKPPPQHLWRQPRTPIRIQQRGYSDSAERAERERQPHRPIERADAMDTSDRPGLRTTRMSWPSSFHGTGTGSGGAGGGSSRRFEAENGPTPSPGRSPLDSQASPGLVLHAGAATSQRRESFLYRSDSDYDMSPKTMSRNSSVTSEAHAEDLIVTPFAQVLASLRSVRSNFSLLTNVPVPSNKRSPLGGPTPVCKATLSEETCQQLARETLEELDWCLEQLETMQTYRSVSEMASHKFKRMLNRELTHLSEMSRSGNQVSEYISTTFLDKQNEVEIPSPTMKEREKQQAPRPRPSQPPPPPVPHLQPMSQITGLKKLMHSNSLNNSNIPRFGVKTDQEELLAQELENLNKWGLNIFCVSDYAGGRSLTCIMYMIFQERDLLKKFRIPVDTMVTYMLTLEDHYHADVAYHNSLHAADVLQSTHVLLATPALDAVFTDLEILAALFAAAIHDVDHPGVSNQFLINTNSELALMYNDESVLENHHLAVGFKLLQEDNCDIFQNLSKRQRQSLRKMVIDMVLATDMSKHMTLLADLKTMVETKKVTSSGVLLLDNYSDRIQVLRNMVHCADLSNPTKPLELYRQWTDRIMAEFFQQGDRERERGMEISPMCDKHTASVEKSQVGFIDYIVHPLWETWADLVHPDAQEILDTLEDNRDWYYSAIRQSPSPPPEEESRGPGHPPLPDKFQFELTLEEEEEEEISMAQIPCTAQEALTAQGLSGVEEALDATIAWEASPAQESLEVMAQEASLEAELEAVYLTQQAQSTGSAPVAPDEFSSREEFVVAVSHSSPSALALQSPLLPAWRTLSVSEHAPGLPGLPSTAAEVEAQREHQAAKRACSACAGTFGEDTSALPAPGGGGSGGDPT

[6] = molecular target: Dual 3',5'-cyclic-AMP and -GMP phosphodiesterase 11A (Homo sapiens, UniProt Q9HCR9); experiment: Inhibition of human PDE11A using [3H]cAMP as substrate after 30 mins by scintillation proximity assay
Chain of Dual 3',5'-cyclic-AMP and -GMP phosphodiesterase 11A (Q9HCR9 whole entry): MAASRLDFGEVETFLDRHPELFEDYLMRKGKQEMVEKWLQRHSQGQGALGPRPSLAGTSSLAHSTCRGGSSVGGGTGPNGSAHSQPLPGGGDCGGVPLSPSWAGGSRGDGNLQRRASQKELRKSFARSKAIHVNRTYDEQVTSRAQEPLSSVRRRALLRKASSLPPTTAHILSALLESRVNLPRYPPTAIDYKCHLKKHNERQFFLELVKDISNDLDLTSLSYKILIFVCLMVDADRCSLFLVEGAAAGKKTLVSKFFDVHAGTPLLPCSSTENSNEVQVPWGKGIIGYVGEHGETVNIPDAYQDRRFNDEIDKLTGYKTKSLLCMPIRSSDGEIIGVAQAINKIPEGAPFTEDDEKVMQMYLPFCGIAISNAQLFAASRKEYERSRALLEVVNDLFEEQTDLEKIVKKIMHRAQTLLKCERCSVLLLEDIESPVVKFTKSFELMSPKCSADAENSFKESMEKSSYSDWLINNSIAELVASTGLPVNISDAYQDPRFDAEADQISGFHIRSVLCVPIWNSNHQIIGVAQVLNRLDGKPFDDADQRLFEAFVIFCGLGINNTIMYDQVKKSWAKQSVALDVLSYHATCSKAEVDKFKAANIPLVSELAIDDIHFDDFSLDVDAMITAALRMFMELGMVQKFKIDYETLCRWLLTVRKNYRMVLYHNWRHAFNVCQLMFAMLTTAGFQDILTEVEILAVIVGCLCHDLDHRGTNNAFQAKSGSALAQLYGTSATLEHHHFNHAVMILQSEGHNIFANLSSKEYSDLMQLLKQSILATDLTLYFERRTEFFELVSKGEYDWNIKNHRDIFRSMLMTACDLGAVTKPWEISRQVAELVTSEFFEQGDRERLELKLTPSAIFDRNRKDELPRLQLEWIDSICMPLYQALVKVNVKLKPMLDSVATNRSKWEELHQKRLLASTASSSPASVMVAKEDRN

[7] = molecular target: High affinity cAMP-specific and IBMX-insensitive 3',5'-cyclic phosphodiesterase 8A (Homo sapiens, UniProt O60658); experiment: Inhibition of human PDE8A using [3H]cAMP as substrate after 30 mins by scintillation proximity assay
Chain of High affinity cAMP-specific and IBMX-insensitive 3',5'-cyclic phosphodiesterase 8A (O60658 whole entry): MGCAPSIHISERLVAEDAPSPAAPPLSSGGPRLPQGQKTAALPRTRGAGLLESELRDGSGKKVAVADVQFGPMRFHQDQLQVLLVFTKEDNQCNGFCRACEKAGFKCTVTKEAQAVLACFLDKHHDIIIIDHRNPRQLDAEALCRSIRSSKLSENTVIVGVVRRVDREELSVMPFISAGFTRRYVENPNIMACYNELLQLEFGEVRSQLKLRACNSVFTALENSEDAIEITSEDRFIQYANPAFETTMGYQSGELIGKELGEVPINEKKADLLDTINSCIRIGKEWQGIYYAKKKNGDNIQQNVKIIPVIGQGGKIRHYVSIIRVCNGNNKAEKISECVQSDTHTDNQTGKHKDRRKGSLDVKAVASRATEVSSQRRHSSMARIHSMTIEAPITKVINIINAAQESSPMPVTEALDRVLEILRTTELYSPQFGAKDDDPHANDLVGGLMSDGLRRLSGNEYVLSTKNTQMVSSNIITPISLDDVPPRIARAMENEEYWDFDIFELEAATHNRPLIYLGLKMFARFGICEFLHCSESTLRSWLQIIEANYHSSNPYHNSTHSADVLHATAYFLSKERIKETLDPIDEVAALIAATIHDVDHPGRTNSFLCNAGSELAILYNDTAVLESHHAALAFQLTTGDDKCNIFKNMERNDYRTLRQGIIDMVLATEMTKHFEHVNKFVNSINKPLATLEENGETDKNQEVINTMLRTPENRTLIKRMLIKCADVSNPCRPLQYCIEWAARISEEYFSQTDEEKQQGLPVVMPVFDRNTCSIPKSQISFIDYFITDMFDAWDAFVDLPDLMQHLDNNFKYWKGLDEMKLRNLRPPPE

[8] = molecular target: High affinity cGMP-specific 3',5'-cyclic phosphodiesterase 9A (Homo sapiens, UniProt O76083); experiment: Inhibition of human PDE9A using [3H]cAMP as substrate after 30 mins by scintillation proximity assay
[9] = molecular target: Dual specificity calcium/calmodulin-dependent 3',5'-cyclic nucleotide phosphodiesterase 1B (Homo sapiens, UniProt Q01064); experiment: Inhibition of human PDE1B using [3H]cAMP as substrate after 30 mins by scintillation proximity assay
Chain of Dual specificity calcium/calmodulin-dependent 3',5'-cyclic nucleotide phosphodiesterase 1B (Q01064 whole entry): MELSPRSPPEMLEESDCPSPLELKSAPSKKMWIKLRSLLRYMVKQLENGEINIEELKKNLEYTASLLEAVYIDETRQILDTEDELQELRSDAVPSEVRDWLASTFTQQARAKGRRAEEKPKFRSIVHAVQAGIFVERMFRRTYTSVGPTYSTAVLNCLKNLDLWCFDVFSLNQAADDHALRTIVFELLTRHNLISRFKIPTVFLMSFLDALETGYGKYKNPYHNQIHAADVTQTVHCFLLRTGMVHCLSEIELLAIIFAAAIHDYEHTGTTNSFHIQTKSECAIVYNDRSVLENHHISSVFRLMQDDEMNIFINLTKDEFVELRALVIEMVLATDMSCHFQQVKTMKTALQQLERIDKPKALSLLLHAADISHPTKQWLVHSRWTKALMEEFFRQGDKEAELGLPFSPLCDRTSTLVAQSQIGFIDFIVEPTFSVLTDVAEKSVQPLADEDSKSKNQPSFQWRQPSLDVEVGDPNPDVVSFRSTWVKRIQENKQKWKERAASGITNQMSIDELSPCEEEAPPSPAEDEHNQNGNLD

[10] = Inhibition of bovine PDE6 using [3H]cAMP as substrate after 30 mins by scintillation proximity assay; parameters: species or system Bos taurus
[11] = molecular target: cGMP-inhibited 3',5'-cyclic phosphodiesterase 3A (Homo sapiens, UniProt Q14432); experiment: Inhibition of human PDE3A using [3H]cAMP as substrate after 30 mins by scintillation proximity assay
[12] = molecular target: cGMP-specific 3',5'-cyclic phosphodiesterase (Homo sapiens, UniProt O76074); experiment: Inhibition of human PDE5A using [3H]cAMP as substrate after 30 mins by scintillation proximity assay

Chain of cAMP and cAMP-inhibited cGMP 3',5'-cyclic phosphodiesterase 10A (Q9Y233 whole entry): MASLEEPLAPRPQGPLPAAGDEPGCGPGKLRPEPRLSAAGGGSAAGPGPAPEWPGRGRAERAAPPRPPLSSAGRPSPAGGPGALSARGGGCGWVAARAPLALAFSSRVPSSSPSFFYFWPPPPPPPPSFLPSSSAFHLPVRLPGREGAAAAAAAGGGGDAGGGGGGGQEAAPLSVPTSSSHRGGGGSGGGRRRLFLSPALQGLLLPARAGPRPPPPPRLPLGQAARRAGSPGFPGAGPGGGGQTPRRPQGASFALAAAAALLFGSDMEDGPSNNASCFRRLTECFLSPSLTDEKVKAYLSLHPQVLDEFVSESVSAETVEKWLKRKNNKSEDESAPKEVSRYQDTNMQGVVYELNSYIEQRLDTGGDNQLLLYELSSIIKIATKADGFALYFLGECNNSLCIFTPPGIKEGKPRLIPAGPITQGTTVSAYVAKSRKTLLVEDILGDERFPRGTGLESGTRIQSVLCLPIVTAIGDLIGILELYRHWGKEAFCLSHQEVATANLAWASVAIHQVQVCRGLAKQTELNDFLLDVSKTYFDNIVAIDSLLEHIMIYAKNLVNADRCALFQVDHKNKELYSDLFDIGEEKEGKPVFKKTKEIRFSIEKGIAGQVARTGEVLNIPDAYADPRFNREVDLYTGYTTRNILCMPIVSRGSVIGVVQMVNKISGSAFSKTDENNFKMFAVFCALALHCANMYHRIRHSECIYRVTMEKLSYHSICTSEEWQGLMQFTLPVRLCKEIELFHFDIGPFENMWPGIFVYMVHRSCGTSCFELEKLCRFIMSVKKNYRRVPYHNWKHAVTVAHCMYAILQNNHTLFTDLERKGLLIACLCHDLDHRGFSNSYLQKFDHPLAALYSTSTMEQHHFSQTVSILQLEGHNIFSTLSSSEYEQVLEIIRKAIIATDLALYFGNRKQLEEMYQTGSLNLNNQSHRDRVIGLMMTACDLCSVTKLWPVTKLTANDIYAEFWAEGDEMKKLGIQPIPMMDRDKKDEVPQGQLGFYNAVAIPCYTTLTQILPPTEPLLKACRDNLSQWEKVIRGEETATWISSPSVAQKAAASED

| Compound | Ratio IC50 [1] | IC50 [2] | IC50 [3] | IC50 [4] | IC50 [5] | IC50 [6] | IC50 [7] | IC50 [8] | IC50 [9] | IC50 [10] | IC50 [11] | IC50 [12] |
| --- | --- | --- | --- | --- | --- | --- | --- | --- | --- | --- | --- | --- |
| COc1cc(C#N)cc2c1nc(C)c1c(C)nc(-c3ccc(F)nc3)n12 | > 49 | 20.4 nM | > 1000 nM | – | – | – | – | – | – | – | – | – |
| COc1cc(C#N)cc2c1nc(C)c1c(C)nc(-c3cccnc3F)n12 | 58 | 1.69 nM | 98.6 nM | – | – | – | – | – | – | – | – | – |
| COc1cc(-c2ccc(F)nc2)cc2c1nc(C)c1c(C)nc(Br)n12 | > 97 | 10.3 nM | > 1000 nM | – | – | – | – | – | – | – | – | – |
| COc1cc2ncnc(N3CC[C@@H](Oc4cnc5ccccc5n4)C3)c2cc1OC | – | 16 nM | – | – | – | – | – | – | – | – | – | – |
| COc1cc(-c2ccc(F)nc2)cc2c1nc(C)c1c(C)nc(-c3ccc(F)nc3)n12 | 120 | 3.3 nM | 395 nM | > 1000 nM | > 1000 nM | > 1000 nM | > 1000 nM | > 1000 nM | > 1000 nM | > 1000 nM | > 1000 nM | > 1000 nM |
| COc1cc(-c2ccc(F)nc2)cc2c1nc(C)c1c(C)ncn12 | > 38 | 26.3 nM | > 1000 nM | – | – | – | – | – | – | – | – | – |
| COc1cc(Br)cc2c1nc(C)c1c(C)nc(-c3ccc(F)nc3)n12 | > 339 | 2.95 nM | > 1000 nM | > 1000 nM | > 1000 nM | > 1000 nM | > 1000 nM | > 1000 nM | > 1000 nM | > 1000 nM | > 1000 nM | > 1000 nM |
| COc1cc(Br)cc2c1nc(C)c1c(C)nc(-c3ccnc(F)c3)n12 | > 312 | 3.18 nM | > 1000 nM | – | – | – | – | – | – | – | – | – |
| COc1cc(-c2ccnc(F)c2)cc2c1nc(C)c1c(C)nc(-c3ccnc(F)c3)n12 | 306 | 1.57 nM | 481 nM | – | – | – | – | – | – | – | – | – |

Stronger by IC50 [2], values ahead:

| Ratio IC50 [1] | IC50 [2] | IC50 [3] | IC50 [4] | IC50 [5] | IC50 [6] | IC50 [7] | IC50 [8] | IC50 [9] | IC50 [10] | IC50 [11] | IC50 [12] | Compound |
| --- | --- | --- | --- | --- | --- | --- | --- | --- | --- | --- | --- | --- |
| 164 | 0.99 nM | 162 nM | < 1000 nM | > 1000 nM | 413 nM | > 1000 nM | > 1000 nM | > 1000 nM | 585 nM | > 1000 nM | 195 nM | COc1cc(-c2ccncc2)cc2c1nc(C)c1c(C)nc(-c3ccc(F)nc3)n12 |
| 90 | 0.87 nM | 78.6 nM | > 1000 nM | > 1000 nM | 395 nM | > 1000 nM | > 1000 nM | > 1000 nM | 559 nM | > 1000 nM | 228 nM | COc1cc(-c2cccnc2)cc2c1nc(C)c1c(C)nc(-c3ccc(F)nc3)n12 |
| 102 | 0.46 nM | 46.8 nM | – | – | – | – | – | – | – | – | – | COc1cc(-c2cccnc2)cc2c1nc(C)c1c(C)nc(-c3ccnc(F)c3)n12 |
| 160 | 0.41 nM | 65.7 nM | > 1000 nM | 841 nM | > 1000 nM | > 1000 nM | > 1000 nM | > 1000 nM | > 1000 nM | > 1000 nM | 201 nM | COc1cc(-c2ccc(F)nc2)cc2c1nc(C)c1c(C)nc(-c3ccncc3)n12 |
| 88 | 0.33 nM | 29.2 nM | > 1000 nM | > 1000 nM | 286 nM | > 1000 nM | > 1000 nM | > 1000 nM | 631 nM | > 1000 nM | 279 nM | COc1cc(-c2ccc(F)nc2)cc2c1nc(C)c1c(C)nc(-c3cccnc3)n12 |
| 199 | 0.12 nM | 23.9 nM | > 1000 nM | > 1000 nM | 494 nM | > 1000 nM | > 1000 nM | > 1000 nM | 432 nM | > 1000 nM | 606 nM | COc1cc(Br)cc2c1nc(C)c1c(C)nc(-c3cccnc3F)n12 |
| 99 | 0.11 nM | 10.9 nM | > 1000 nM | 1000 nM | 286 nM | > 1000 nM | > 1000 nM | > 1000 nM | 425 nM | > 1000 nM | 232 nM | COc1cc(-c2cccnc2)cc2c1nc(C)c1c(C)nc(-c3cccnc3)n12 |
| 43 | 0.048 nM | 2.06 nM | – | – | – | – | – | – | – | – | – | COc1cc(-c2cccnc2F)cc2c1nc(C)c1c(C)nc(-c3cccnc3F)n12 |
| 94 | 0.037 nM | 3.49 nM | > 1000 nM | < 1000 nM | 457 nM | > 1000 nM | > 1000 nM | > 1000 nM | 177 nM | > 1000 nM | 91.6 nM | COc1cc(-c2cccnc2)cc2c1nc(C)c1c(C)nc(-c3cccnc3F)n12 |

— ChEMBL document CHEMBL3739392, “Development of highly potent phosphodiesterase 10A (PDE10A) inhibitors: Synthesis and in vitro evaluation of 1,8-dipyridinyl- and 1-pyridinyl-substituted imidazo[1,5-a]quinoxalines” (Eur J Med Chem, 2016)
